Results as given in PMC10012268 (ACS Infectious Diseases, 2023).

How the values were obtained:
[1] = test system: drug-resistant P. falciparum strains; test: Profiling against a selection of multidrug-resistant parasites; assay type: cell-based, Plasmodium falciparum
Procedure, shortened: (§1)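 Asexual blood-stage parasites in hypoxanthine-free RPMI 1640 with HEPES, NaHCO3, neomycin (100 μg/mL) and Albumax II (5 g/L). Infected blood (0.3% parasitemia, 2.5% hematocrit) was exposed to a 10-point serial dilution at 37 °C under 93% N2/4% CO2/3% O2. After 48 h, [3H]-hypoxanthine (0.5 μCi/well) was added for 24 h more. Scintillation cpm were normalised to untreated controls, and logit regression gave values as means of two experiments.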

RF12 = test: 3H-hypoxanthine 72 h assay, RF12; assay type: cell-based; conditions: Plasmodium falciparum, read-out: Pf multidrug-resistant strain EC50 RF12
[2] = Liver microsome stability, human; assay type: in vitro ADME
7G8 = test: 3H-hypoxanthine 72 h assay, 7G8; assay type: cell-based; conditions: Plasmodium falciparum, 7G8, read-out: Pf multidrug-resistant strain EC50 7G8
P. berghei EEFs = test: Exoerythrocytic stage assay; assay type: cell-based; conditions: Plasmodium berghei, 48 h, read-out: Pb liver stage EEFs EC50 (SD)
[3] = Hepatocyte stability, rat; assay type: in vitro ADME; conditions: pooled rat hepatocytes
Procedure, shortened: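 Test compound (1 μM) in Krebs–Henseleit buffer was incubated with pooled rat hepatocytes (1 × 10^6 cells/mL) at 37 °C, 5% CO2, with samples from 0 to 90 min. Reactions were quenched with ice-cold acetonitrile and centrifuged, and supernatants were analysed by LC–MS/MS. Half-life and CLint were derived from parent remaining. Run in duplicate.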

[4] = test system: P. falciparum NF54 female gametes; test: Dual gamete formation assay; assay type: cell-based; conditions: Plasmodium falciparum, NF54, read-out: female gamete EC50
Procedure, shortened: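 Stage V NF54 gametocyte cultures with >0.2% exflagellation were diluted to 12.5 million cells/mL in gametocyte medium containing 10% human serum and no Albumax. They were dispensed warm (625,000 cells/well) onto the test compound. After ookinete medium was added, plates went to 4 °C for 4 min and then 28 °C for 5 min, followed by 24 h at 28 °C in the dark. Female gametes (Pfs25) were scored from one fluorescence image per well.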

[5] = Kinetic aqueous solubility; assay type: physicochemical; conditions: kinetic in PBS
Procedure, shortened: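 Miniaturised shake flask: test compound (200 μM) in PBS pH 7.4 was shaken at 600 rpm, 25 °C for 2 h, filtered, and the filtrate half-diluted in acetonitrile. Run in duplicate.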

LogD at pH 7.4 = assay type: physicochemical; conditions: 1-octanol/phosphate-buffered saline (1:1, v/v)
Pf Dd2 parental line = test: 3H-hypoxanthine 72 h assay, Dd2 parental line; assay type: cell-based; conditions: Plasmodium falciparum, DD2, read-out: Pf Dd2 EC50, Dd2 parental line, 3H-hypoxanthine 72 h; average of two experiments
K1 = test: 3H-hypoxanthine 72 h assay, K1; assay type: cell-based; conditions: Plasmodium falciparum, K1, read-out: Pf multidrug-resistant strain EC50 K1
HepG2 = HepG2 host cell viability in the liver stage panel; assay type: cell-based; conditions: Homo sapiens, HepG2, 48 h, read-out: HepG2 EC50 (liver stage)
NF54 = test: 3H-hypoxanthine 72 h assay, NF54; assay type: cell-based; conditions: Plasmodium falciparum, NF54, read-out: Pf multidrug-resistant strain EC50 NF54
[6] = test system: P. falciparum 3D7 parasites; test: P. falciparum 3D7 asexual-stage parasite LDH viability assay; assay type: cell-based, Plasmodium falciparum; conditions: 3D7 parasite EC50 compared to 17
[7] = Liver microsome stability, mouse; assay type: in vitro ADME; conditions: pooled mouse liver microsomes
Procedure, shortened: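 Test compound (1 μM, phosphate buffer) was incubated with pooled mouse liver microsomes (0.5 mg/mL) at 37 °C, with and without an NADPH regeneration system, sampling at 0, 5, 20, 30, 45 and 60 min. Run in duplicate.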

[8] = test system: Pf Dd2 expressing ScDHODH; test: ScDHODH asexual-stage assay; assay type: cell-based; conditions: Plasmodium falciparum, DD2, 72 h, read-out: Dd2 ScDHODH EC50
Procedure, shortened: (§2)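 Parasites were sorbitol-synchronised one cycle before setup. Ring stages at 0.5% parasitemia and 2% hematocrit were plated onto twofold compound dilutions and incubated at 37 °C for 72 h. Cells were fixed in 0.25% glutaraldehyde (RT, 30 min), stained with 2.5× SYBR Green (37 °C, 30 min) and counted by flow cytometry. EC50 is the average of three independent experiments.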

[9] = test system: 41 resistant 3D7 P. falciparum populations (V259L cyt b Qo site mutation); test: LDH growth assay against 41 resistant populations; assay type: cell-based; conditions: Plasmodium falciparum, 3D7, read-out: EC50 against all three populations
Procedure, shortened: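 Three 3D7 clonal populations were selected by exposure to test compound starting at 2 × EC50, monitored by Giemsa smears and stepped up after recovery. Synchronised ring-stage parasites were then grown 72 h on predispensed compound in RPMI/AlbuMAX and frozen at −80 °C overnight. LDH activity was read with APAD/NBT absorbance at 650 nm.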

[10] = test system: mitochondrial electron transport chain of P. falciparum 3D7 asexual parasites; test: ETC biosensor / oxygen consumption rate; assay type: cell-based, Plasmodium falciparum
Procedure, shortened: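 Magnet-purified trophozoite-infected RBCs were saponin-released (0.05%, 37 °C, 3 min) and washed. Parasites were suspended in MAS buffer with 25 mM malate and 0.002% digitonin and seeded at 5 × 10^6 per Cell-Tak-coated well (800g, 10 min). Seahorse XFe96 OCR was read at baseline, after test compound (5 μM final), after TMPD (0.2 mM) with ascorbate (2 mM), then after NaN3 (10 mM). Each cycle was 20 s mix, 1 min wait, 2.5 min measure.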

[11] = test system: Pf SB1-A6 strain with a CNV (∼2-fold) and a C276F mutation in DHODH; test: SB1-A6 asexual-stage assay; assay type: cell-based; conditions: Plasmodium falciparum, 72 h, read-out: SB1-A6 EC50
Procedure, shortened: as §2

[12] = test system: Pf Dd2 strain with an I22L mutation in the Qi site cyt b; test: 3H-hypoxanthine 72 h assay, Dd2 cyt b; assay type: cell-based, Plasmodium falciparum
Procedure, shortened: as §1

## CCOC(=O)c1cn(CC)c2cc(N3CCC(C)CC3)c(F)cc2c1=O [Compound 21, Ethyl 1-Ethyl-6-fluoro-7-(4-methyl-1-piperidyl)-4-oxo-quinoline-3-carboxylate]
[1]
  potency against each drug-resistant strain compared to the Dd2 and NF54 wild-type parasites: equipotent
RF12
  EC50: 0.02 µM
[2]
  liver microsomes human CLint: 205.2 µL/min/mg
7G8
  EC50: 0.038 µM
P. berghei EEFs
  EC50: 0.024 µM
[3]
  hepatocyte CLint at 1 μM: > 92.4 µL/min/1e6 cells
[4]
  EC50: > 25 µM
[5]
  aqueous solubility pH 7.4: 22.9 μM
LogD at pH 7.4
  logD at 2 h: 3.2
Pf Dd2 parental line
  EC50: 0.055 µM
K1
  EC50: 0.048 µM
HepG2
  EC50: > 50 µM
NF54
  EC50: 0.065 µM

## CCn1cc(-c2nc(C)no2)c(=O)c2cc(F)c(N3CCC(Cc4ccccc4)CC3)cc21 [Compound 41, 7-(4-Benzyl-1-piperidyl)-1-ethyl-6-fluoro-3-(3-methyl-1,2,4-oxadiazol-5-yl)quinolin-4-one]
[1]
  potency against each drug-resistant strain compared to the Dd2 and NF54 wild-type parasites: equipotent
[6]
  fold more potent than 17: 2 fold
RF12
  EC50: 0.002 µM
7G8
  EC50: 0.003 µM
[7]
  microsomal CLint at 1 μM: 44.1 µL/min/mg
[8]
  EC50: 0.86 µM
[3]
  hepatocyte CLint at 1 μM: 24.7 µL/min/1e6 cells
[9]
  EC50: ~0.8 µM
[10]; after compound (5 μM), TMPD (cytochrome c electron donor) added
  OCR upon addition of TMPD: rescued
[10]; compounds at 5 μM, malate as the energy source
  effect on malate-dependent oxygen consumption rate (OCR): significantly reduce the OCR
LogD at pH 7.4
  logD at 2 h: 4.2
Pf Dd2 parental line
  EC50: 0.004 µM
[11]
  EC50: 0.48 µM
K1
  EC50: 0.005 µM
[12]
  difference in sensitivity between the ELQ-300 resistant Dd2 strain and the Dd2 parental strain: no difference in sensitivity
NF54
  EC50: 0.005 µM
